Test results reported in the M2OR odorant receptor database.
Positions count from the first letter of the chain named.

Legend:
Details in all cases: stereoisomer not certain
[1] = target: T1, OR11H2 (Homo sapiens) (UniProt Q8NH07)
T1 sequence (whole entry): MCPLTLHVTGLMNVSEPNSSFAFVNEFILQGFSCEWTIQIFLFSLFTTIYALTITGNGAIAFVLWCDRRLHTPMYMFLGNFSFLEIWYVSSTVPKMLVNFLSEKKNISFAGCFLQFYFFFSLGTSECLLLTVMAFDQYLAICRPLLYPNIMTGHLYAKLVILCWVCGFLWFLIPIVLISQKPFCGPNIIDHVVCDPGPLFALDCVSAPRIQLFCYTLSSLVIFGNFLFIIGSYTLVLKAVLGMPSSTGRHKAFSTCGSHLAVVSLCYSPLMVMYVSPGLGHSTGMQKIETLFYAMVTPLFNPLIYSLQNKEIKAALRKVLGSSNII
Outline: (§1)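 Transient luciferase assays in mammalian cell lines were common, though methods varied by source. The values come from published papers and their supplementary material, with extra details from the original authors when needed. Responsive refers to a measured signal the original authors judged statistically different from baseline, and non-responsive (inactive) to the remainder.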

[2] = target: T2, OR11H4 (Homo sapiens) (UniProt Q8NGC9)
T2 sequence (whole entry): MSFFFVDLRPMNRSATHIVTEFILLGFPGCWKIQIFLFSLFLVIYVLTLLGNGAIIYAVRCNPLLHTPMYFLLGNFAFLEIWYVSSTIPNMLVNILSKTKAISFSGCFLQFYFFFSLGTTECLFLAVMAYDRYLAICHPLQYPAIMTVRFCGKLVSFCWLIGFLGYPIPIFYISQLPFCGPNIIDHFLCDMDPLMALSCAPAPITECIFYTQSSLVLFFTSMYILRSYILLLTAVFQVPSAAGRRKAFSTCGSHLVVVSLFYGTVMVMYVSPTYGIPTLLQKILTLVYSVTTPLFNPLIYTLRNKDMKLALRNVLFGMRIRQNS
Outline: as §1

[3] = target: T3, OR11H6 (Homo sapiens) (UniProt Q8NGC7)
T3 sequence (whole entry): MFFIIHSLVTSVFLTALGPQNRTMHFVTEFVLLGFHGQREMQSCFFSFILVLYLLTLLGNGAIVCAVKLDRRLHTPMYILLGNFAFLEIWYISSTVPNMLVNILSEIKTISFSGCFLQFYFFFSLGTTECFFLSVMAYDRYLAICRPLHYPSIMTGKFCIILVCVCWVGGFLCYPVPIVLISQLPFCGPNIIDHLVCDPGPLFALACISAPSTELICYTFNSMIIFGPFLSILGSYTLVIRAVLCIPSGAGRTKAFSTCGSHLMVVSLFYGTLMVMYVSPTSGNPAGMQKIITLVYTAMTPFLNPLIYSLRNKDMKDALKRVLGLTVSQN
Outline: as §1

[4] = target: T4, OR11L1 (Homo sapiens) (UniProt Q8NGX0)
T4 sequence (whole entry): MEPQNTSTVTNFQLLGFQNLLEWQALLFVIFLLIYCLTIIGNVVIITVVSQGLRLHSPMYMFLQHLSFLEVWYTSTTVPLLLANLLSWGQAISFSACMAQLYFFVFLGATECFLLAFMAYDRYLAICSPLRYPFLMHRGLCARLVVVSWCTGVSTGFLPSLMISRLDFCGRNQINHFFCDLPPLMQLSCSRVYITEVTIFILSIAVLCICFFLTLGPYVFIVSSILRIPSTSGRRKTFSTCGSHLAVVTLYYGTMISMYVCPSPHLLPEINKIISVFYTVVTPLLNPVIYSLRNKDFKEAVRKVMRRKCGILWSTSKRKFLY
Outline: as §1

[5] = target: T5, OR12D2 (Homo sapiens) (UniProt P58182)
T5 sequence (whole entry): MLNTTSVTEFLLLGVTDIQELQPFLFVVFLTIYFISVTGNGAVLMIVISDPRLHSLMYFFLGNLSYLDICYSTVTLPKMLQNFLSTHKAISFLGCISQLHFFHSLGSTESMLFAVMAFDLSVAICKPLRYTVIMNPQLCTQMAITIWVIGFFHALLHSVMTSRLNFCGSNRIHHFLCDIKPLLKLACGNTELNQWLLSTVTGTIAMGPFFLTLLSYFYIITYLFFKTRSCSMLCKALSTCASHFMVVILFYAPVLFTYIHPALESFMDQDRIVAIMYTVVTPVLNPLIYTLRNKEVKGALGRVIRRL
Outline: as §1

[6] = target: T6, OR12D3 (Homo sapiens) (UniProt Q9UGF7)
T6 sequence (whole entry): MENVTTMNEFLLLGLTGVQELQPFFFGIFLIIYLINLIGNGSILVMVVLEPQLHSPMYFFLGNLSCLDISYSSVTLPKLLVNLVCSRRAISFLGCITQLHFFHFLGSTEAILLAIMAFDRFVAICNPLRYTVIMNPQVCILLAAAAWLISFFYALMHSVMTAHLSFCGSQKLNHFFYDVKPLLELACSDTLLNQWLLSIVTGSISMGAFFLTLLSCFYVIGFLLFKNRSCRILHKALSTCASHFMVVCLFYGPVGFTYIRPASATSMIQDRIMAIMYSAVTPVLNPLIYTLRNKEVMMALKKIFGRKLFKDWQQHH
Outline: as §1

[7] = target: T7, OR13A1 (Homo sapiens) (UniProt Q8NGR1)
T7 sequence (whole entry): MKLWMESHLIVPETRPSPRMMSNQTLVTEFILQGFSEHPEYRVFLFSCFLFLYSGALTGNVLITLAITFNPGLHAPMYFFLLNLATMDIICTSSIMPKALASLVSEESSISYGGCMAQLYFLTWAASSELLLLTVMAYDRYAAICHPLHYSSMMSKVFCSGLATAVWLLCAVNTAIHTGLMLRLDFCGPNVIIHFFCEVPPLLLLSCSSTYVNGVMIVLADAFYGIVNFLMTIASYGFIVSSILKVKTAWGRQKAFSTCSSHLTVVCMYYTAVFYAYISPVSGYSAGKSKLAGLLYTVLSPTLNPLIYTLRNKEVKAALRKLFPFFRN
Outline: as §1

[8] = target: T8, OR13C2 (Homo sapiens) (UniProt Q8NGS9)
T8 sequence (whole entry): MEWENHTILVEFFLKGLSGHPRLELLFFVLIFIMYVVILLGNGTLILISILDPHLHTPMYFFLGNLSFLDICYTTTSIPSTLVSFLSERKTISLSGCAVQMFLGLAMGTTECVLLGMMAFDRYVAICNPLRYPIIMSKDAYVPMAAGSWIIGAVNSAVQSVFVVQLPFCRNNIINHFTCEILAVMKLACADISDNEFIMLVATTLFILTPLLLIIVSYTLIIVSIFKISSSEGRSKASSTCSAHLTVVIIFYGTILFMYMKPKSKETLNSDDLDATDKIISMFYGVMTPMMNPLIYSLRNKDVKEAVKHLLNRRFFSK
Outline: as §1

[9] = target: T9, OR13C3 (Homo sapiens) (UniProt Q8NGS6)
T9 sequence (whole entry): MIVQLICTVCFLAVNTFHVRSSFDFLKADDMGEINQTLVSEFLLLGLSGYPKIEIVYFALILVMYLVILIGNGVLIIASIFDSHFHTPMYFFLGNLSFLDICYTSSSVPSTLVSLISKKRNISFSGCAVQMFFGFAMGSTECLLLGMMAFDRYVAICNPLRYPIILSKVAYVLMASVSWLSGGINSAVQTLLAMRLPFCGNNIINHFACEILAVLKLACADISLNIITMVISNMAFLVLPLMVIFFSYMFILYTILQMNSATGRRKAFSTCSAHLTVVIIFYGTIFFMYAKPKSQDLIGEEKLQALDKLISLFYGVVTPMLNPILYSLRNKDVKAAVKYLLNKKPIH
Outline: as §1

[10] = target: T10, OR13C4 (Homo sapiens) (UniProt Q8NGS5)
T10 sequence (whole entry): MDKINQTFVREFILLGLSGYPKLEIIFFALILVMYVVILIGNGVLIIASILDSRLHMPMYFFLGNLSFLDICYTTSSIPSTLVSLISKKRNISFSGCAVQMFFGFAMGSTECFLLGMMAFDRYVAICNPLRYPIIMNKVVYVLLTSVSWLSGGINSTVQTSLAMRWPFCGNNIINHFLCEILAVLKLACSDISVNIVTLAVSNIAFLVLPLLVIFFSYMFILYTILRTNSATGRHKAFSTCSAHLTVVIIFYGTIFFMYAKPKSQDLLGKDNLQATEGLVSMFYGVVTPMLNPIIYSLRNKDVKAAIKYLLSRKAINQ
Outline: as §1

[11] = target: T11, OR13C5 (Homo sapiens) (UniProt Q8NGS8)
T11 sequence (whole entry): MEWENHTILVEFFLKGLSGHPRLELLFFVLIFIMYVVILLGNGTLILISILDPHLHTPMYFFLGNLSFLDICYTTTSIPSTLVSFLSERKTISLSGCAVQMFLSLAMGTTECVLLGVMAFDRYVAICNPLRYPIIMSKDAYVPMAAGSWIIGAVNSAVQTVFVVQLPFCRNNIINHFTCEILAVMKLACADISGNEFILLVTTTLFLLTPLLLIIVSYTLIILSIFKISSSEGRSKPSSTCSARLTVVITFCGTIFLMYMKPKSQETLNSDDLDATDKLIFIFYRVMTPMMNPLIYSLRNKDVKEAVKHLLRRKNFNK
Outline: as §1

[12] = target: T12, OR13C8 (Homo sapiens) (UniProt Q8NGS7)
T12 sequence (whole entry): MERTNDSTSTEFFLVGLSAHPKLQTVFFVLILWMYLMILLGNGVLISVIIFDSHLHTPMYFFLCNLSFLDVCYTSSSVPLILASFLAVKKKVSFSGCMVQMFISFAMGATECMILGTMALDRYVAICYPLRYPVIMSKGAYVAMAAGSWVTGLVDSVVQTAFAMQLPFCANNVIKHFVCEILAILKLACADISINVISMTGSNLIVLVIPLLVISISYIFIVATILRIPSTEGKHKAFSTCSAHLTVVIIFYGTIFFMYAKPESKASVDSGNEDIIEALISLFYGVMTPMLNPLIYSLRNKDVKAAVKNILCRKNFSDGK
Outline: as §1

[13] = target: T13, OR13C9 (Homo sapiens) (UniProt Q8NGT0)
T13 sequence (whole entry): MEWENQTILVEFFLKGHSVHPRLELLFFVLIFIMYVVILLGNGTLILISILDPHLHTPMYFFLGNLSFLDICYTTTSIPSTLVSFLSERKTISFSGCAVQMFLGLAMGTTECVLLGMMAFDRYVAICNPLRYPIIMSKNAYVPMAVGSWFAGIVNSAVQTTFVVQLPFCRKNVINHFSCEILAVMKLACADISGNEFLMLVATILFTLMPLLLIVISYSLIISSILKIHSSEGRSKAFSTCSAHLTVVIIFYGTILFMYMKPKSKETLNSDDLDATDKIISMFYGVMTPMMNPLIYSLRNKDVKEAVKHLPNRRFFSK
Outline: as §1

[14] = target: T14, OR13D1 (Homo sapiens) (UniProt Q8NGV5)
T14 sequence (whole entry): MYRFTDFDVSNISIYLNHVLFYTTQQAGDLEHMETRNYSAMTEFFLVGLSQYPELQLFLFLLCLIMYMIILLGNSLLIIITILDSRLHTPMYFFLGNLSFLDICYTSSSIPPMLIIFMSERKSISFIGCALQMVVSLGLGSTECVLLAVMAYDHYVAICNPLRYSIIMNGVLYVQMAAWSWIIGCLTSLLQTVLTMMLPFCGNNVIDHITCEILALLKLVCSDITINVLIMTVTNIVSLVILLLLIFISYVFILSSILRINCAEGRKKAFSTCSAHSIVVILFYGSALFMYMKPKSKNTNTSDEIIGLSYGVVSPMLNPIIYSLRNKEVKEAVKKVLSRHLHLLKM
Outline: as §1

[15] = target: T15, OR13F1 (Homo sapiens) (UniProt Q8NGS4)
T15 sequence (whole entry): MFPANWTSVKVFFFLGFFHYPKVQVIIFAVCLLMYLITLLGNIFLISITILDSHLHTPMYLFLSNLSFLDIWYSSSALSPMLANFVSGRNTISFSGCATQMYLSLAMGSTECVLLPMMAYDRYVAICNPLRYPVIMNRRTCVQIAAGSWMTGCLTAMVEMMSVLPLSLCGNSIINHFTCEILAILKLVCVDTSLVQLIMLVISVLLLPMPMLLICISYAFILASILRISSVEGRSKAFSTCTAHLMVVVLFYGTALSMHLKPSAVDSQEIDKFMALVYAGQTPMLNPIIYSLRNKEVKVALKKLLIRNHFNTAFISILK
Outline: as §1

[16] = target: T16, OR13G1 (Homo sapiens) (UniProt Q8NGZ3)
T16 sequence (whole entry): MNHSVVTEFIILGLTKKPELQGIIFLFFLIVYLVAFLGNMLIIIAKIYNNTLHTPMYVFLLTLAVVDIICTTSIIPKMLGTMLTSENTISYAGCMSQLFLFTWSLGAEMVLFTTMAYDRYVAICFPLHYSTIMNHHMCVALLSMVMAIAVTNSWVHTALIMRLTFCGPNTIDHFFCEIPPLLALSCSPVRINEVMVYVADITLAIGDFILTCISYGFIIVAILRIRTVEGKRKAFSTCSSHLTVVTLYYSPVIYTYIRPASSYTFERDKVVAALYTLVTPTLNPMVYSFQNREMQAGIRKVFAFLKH
Outline: as §1

[17] = target: T17, OR11H12 (Homo sapiens) (UniProt B2RN74)
T17 sequence (whole entry): T1 sequence (whole entry) with H7Q, S33T, I49T, R68W, Y156C, K181M, L199R, P269S
Outline: as §1

[18] = target: OR11H7 (Homo sapiens) (UniProt Q8NGC8)
Sequence of OR11H7 (Homo sapiens) (Q8NGC8 whole entry): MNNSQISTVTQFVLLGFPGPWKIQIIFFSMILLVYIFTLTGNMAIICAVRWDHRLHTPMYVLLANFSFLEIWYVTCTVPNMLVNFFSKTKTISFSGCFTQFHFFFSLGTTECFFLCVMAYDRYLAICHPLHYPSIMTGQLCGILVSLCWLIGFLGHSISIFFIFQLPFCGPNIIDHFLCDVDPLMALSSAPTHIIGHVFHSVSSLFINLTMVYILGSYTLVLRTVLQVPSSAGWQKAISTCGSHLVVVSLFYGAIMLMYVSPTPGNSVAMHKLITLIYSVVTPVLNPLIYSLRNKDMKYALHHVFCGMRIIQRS
Outline: as §1

[19] = target: OR12D1 (Homo sapiens) (UniProt P0DN82)
Sequence of OR12D1 (Homo sapiens) (P0DN82 as listed by the source): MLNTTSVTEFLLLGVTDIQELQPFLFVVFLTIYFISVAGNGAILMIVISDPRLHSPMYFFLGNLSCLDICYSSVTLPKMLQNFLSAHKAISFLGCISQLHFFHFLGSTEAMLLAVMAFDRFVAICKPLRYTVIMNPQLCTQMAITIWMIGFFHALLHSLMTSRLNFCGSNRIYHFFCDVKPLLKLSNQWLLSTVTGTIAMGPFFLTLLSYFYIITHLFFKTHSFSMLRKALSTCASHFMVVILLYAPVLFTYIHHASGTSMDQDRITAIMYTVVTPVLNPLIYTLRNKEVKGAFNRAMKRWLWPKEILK
Outline: as §1

[20] = target: OR13C7 (Homo sapiens) (UniProt P0DN81)
Sequence of OR13C7 (Homo sapiens) (P0DN81 whole entry): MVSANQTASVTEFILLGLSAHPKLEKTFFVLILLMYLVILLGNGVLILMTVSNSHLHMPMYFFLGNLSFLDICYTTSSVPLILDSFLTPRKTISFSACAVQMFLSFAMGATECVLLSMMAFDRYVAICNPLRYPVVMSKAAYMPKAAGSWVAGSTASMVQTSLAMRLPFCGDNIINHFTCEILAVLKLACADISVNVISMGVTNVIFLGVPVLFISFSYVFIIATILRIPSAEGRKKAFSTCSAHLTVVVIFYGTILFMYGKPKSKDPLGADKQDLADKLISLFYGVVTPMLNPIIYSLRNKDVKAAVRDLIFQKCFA
Outline: as §1
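Note: active if original authors judged signal statistically different from baseline.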

Row | SMILES | odorant receptor agonist call [1] | odorant receptor agonist call [2] | odorant receptor agonist call [3] | odorant receptor agonist call [4] | odorant receptor agonist call [5] | odorant receptor agonist call [6] | odorant receptor agonist call [7] | odorant receptor agonist call [8] | odorant receptor agonist call [9] | odorant receptor agonist call [10] | odorant receptor agonist call [11] | odorant receptor agonist call [12] | odorant receptor agonist call [13] | odorant receptor agonist call [14] | odorant receptor agonist call [15] | odorant receptor agonist call [16] | odorant receptor agonist call [17] | odorant receptor agonist call [18] | odorant receptor agonist call [19] | odorant receptor agonist call [20]
1 | CCCCCC(=O)C(C)C(C)=O (configuration not stated) | inactive | inactive | inactive | inactive | inactive | inactive | inactive | inactive | inactive | inactive | inactive | inactive | inactive | inactive | inactive | inactive |  |  |  | 
2 | CCCCCC(S)C(C)CO (configuration not stated) | active | inactive | inactive | inactive | inactive | inactive | inactive | inactive | inactive | inactive | inactive | inactive | active | inactive | inactive | inactive |  |  |  | 
3 | CC(=O)c1c(C)c([N+](=O)[O-])c(C(C)(C)C)c([N+](=O)[O-])c1C | inactive | inactive | inactive | inactive | inactive | inactive | inactive | inactive | inactive | inactive | inactive | inactive | inactive | inactive | inactive | inactive | inactive | inactive | inactive | inactive
